Assay [1] concerns Mus musculus. Kind of assay: Survival of Staphylococcus aureus Smith infected BALB/c mouse assessed as septicemia protection at 0.50 mg/kg, sc administered at 1 hr and 3 hrs postinfection after 2 weeks. Format: functional, organism-based. Also on record: dose 0.5 mg/kg. The essentials: (§1)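 Female Balb/c mice (16-18 g), acclimated one week, 10 per group. Infection IP with 0.5 mL of 10^6 S. aureus (mouse-passaged Smith strain) in 10% hog gastric mucin. Compound dissolved in water, given subcutaneously in 0.5 mL at 1 h and 3 h post-infection as serial 2-fold dilutions from 75 to 0.125 mg/kg. Amikacin and neomycin served as control groups. Moribund mice counted per group; observation over two weeks.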

Assay [2] relates to Mus musculus. Kind of assay: Survival of Staphylococcus aureus Smith infected BALB/c mouse assessed as septicemia protection at 38 mg/kg, sc administered at 1 hr and 3 hrs postinfection after 2 weeks. Format: functional, organism-based. Also on record: dose 38 mg/kg. The essentials: as §1
Assay [3] concerns Mus musculus. In words: Survival of Staphylococcus aureus Smith infected BALB/c mouse assessed as septicemia protection at 4.7 mg/kg, sc administered at 1 hr and 3 hrs postinfection after 2 weeks. The arrangement: dose 4.7 mg/kg. Format: functional, organism-based. Put shortly:
as §1

For assay [4], the system named is Mus musculus. In words: Survival of Staphylococcus aureus Smith infected BALB/c mouse assessed as septicemia protection at 1.2 mg/kg, sc administered at 1 hr and 3 hrs postinfection after 2 weeks. Format: functional, organism-based. Also on record: dose 1.2 mg/kg. Put shortly:
as §1

Assay [5] concerns Mus musculus. Kind of assay: Survival of Staphylococcus aureus Smith infected BALB/c mouse assessed as septicemia protection at 19 mg/kg, sc administered at 1 hr and 3 hrs postinfection after 2 weeks. Format: functional, organism-based. The arrangement: dose 19 mg/kg. The essentials: as §1
The test system of assay [6] is Escherichia coli. In words: Antimicrobial activity against Escherichia coli ATCC 25922 after 20 to 24 hrs. The format is functional. Put shortly:
(§2)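 Broth microdilution in duplicate; compound in 2.5% DMSO in water, overnight culture added to a final inoculum of about 10^2-10^3 CFU/well. Growth read as A595 after 20-24 h at 37°C, relative to a no-compound well. MIC reported as a range: complete inhibition at the higher concentration, viable cells at the lower. Ampicillin and tetracycline are the positive controls.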

Assay [7] has as its system Staphylococcus aureus. Kind of assay: Septicemia protection in Staphylococcus aureus Smith infected sc dosed BALB/c mouse after 2 weeks. The format is functional. As to conditions: 336 h. The essentials:
as §1

The subject of assay [8] is Staphylococcus aureus. Kind of assay: Antimicrobial activity against Staphylococcus aureus ATCC 13709 after 20 to 24 hrs. The format is functional. Put shortly: as §2
The subject of assay [9] is Mus musculus. In words: Survival of Staphylococcus aureus Smith infected BALB/c mouse assessed as septicemia protection at 9.4 mg/kg, sc administered at 1 hr and 3 hrs postinfection after 2 weeks. The format is functional, organism-based. The arrangement: dose 9.4 mg/kg. The essentials:
as §1

Assay [10] concerns Mus musculus. Kind of assay: Survival of Staphylococcus aureus Smith infected BALB/c mouse assessed as septicemia protection at 75 mg/kg, sc administered at 1 hr and 3 hrs postinfection after 2 weeks. Format: functional, organism-based. Also on record: dose 75 mg/kg. The essentials: as §1
Assay [11] has as its system Mus musculus. In words: Survival of Staphylococcus aureus Smith infected BALB/c mouse assessed as septicemia protection at 2.3 mg/kg, sc administered at 1 hr and 3 hrs postinfection after 2 weeks. The format is functional, organism-based. Also on record: dose 2.3 mg/kg. The essentials:
as §1

In brackets after ≈: the same amount, converted by molar mass. Activity calls are given as the source filed them.

By MIC is commonly meant the smallest concentration in the dilution series that meets the test's criterion for growth inhibition. A high value points to a less susceptible organism. In the case of `NC[C@@H]1O[C@H](O[C@H]2[C@@H](OCCNCCc3ccccc3)[C@H](O[C@@H]3[C@@H](O)[C@H](N)C[C@H](N)[C@H]3O[C@H]3O[C@H](CO)[C@@H](O)[C@H](O)[C@H]3N)O[C@@H]2CO)[C@H](N)[C@@H](O)[C@@H]1O`, the outcome in assay [1], in assay [2], in [3], in assay [4] and in assay [5] was Active. For the same molecule, the values for the MIC in assay [6] and in [8] were 3 µg/mL (≈ 3.93 µM) and 0.3 µg/mL (≈ 0.393 µM), respectively. For the same molecule, in assay [7], the ED90 was 0.25 mg/kg.

Take `NC[C@@H]1O[C@H](O[C@H]2[C@@H](OCCNCc3cccnc3)[C@H](O[C@@H]3[C@@H](O)[C@H](N)C[C@H](N)[C@H]3O[C@H]3O[C@H](CO)[C@@H](O)[C@H](O)[C@H]3N)O[C@@H]2CO)[C@H](N)[C@@H](O)[C@@H]1O`: the result in [9], in [10], in assay [2], in [3], in assay [4] and in assay [5] was Active. Moreover, the result in [11] was Active. Besides, the MIC in assay [6] is 12 µg/mL (≈ 16 µM); in assay [8] it was below 1.5 µg/mL.

In the case of `NC[C@@H]1O[C@H](O[C@H]2[C@@H](OCCc3ccccc3)[C@H](O[C@@H]3[C@@H](O)[C@H](N)C[C@H](N)[C@H]3O[C@H]3O[C@H](CO)[C@@H](O)[C@H](O)[C@H]3N)O[C@@H]2CO)[C@H](N)[C@@H](O)[C@@H]1O`, the values for the MIC in [6] and in assay [8] were above 50 µg/mL and 6 µg/mL (≈ 8.34 µM), respectively.

For the molecule `NC[C@@H]1O[C@H](O[C@H]2[C@@H](OCCNC3CCNCC3)[C@H](O[C@H]3C(O[C@H]4O[C@H](CO)[C@@H](O)[C@H](O)[C@H]4N)[C@@H](N)C[C@@H](N)[C@@H]3O)O[C@@H]2CO)[C@H](N)[C@@H](O)[C@@H]1O` (stereo not given in full), the MIC in assay [6] amounted to 25 µg/mL (≈ 33.7 µM); in [8], 2 µg/mL (≈ 2.7 µM).

For `NC[C@@H]1O[C@H](O[C@H]2[C@@H](OCCNCCc3ccc(C(F)(F)F)cc3)[C@H](O[C@@H]3[C@@H](O)[C@H](N)C[C@H](N)[C@H]3O[C@H]3O[C@H](CO)[C@@H](O)[C@H](O)[C@H]3N)O[C@@H]2CO)[C@H](N)[C@@H](O)[C@@H]1O`, the MIC in assay [6] turned out to be 5 µg/mL (≈ 6.02 µM); in [8], 0.6 µg/mL (≈ 0.722 µM).

Take `NC[C@@H]1O[C@H](O[C@H]2[C@@H](OCCNC3CCCCC3)[C@H](O[C@@H]3[C@@H](O)[C@H](N)C[C@H](N)[C@H]3O[C@H]3O[C@H](CO)[C@@H](O)[C@H](O)[C@H]3N)O[C@@H]2CO)[C@H](N)[C@@H](O)[C@@H]1O`: the MIC in [6] and in assay [8] was 3 µg/mL (≈ 4.05 µM) throughout.

For the molecule `COc1cc(CCNCCO[C@H]2[C@H](O[C@@H]3[C@@H](O)[C@H](N)C[C@H](N)[C@H]3O[C@H]3O[C@H](CO)[C@@H](O)[C@H](O)[C@H]3N)O[C@H](CO)[C@H]2O[C@H]2O[C@@H](CN)[C@@H](O)[C@H](O)[C@H]2N)cc(OC)c1`, the MIC in assay [6] was 10 µg/mL (≈ 12.2 µM); in [8], 5 µg/mL (≈ 6.08 µM).

Turning to `NCCCNCCO[C@H]1[C@H](O[C@@H]2[C@@H](O)[C@H](N)C[C@H](N)[C@H]2O[C@H]2O[C@H](CO)[C@@H](O)[C@H](O)[C@H]2N)O[C@H](CO)[C@H]1O[C@H]1O[C@@H](CN)[C@@H](O)[C@H](O)[C@H]1N`, the MIC stood at 25 µg/mL (≈ 34.9 µM) in assay [6] and 3 µg/mL (≈ 4.19 µM) in assay [8].

Take `CN(C)CCO[C@H]1[C@H](O[C@@H]2[C@@H](O)[C@H](N)C[C@H](N)[C@H]2O[C@H]2O[C@H](CO)[C@@H](O)[C@H](O)[C@H]2N)O[C@H](CO)[C@H]1O[C@H]1O[C@@H](CN)[C@@H](O)[C@H](O)[C@H]1N`: the MIC in assay [6] came to 12 µg/mL (≈ 17.5 µM); in assay [8] it was 6 µg/mL (≈ 8.74 µM).

Regarding `NC[C@@H]1O[C@H](O[C@H]2[C@@H](OCCO)[C@H](O[C@@H]3[C@@H](O)[C@H](N)C[C@H](N)[C@H]3O[C@H]3O[C@H](CO)[C@@H](O)[C@H](O)[C@H]3N)O[C@@H]2CO)[C@H](N)[C@@H](O)[C@@H]1O`, the MIC in assay [6] and in assay [8] was 12 µg/mL (≈ 18.2 µM) in each case.

With `NC[C@@H]1O[C@H](O[C@H]2[C@@H](OCCNCCC3CC4CCC3C4)[C@H](O[C@@H]3[C@@H](O)[C@H](N)C[C@H](N)[C@H]3O[C@H]3O[C@H](CO)[C@@H](O)[C@H](O)[C@H]3N)O[C@@H]2CO)[C@H](N)[C@@H](O)[C@@H]1O` (stereo not given in full), the minimal inhibitory concentration (MIC) in assay [6] was above 10 µg/mL; in assay [8] it was 5 µg/mL (≈ 6.4 µM).

Regarding `NC[C@@H]1O[C@H](O[C@H]2[C@@H](OCCNc3cccnc3)[C@H](O[C@@H]3[C@@H](O)[C@H](N)C[C@H](N)[C@H]3O[C@H]3O[C@H](CO)[C@@H](O)[C@H](O)[C@H]3N)O[C@@H]2CO)[C@H](N)[C@@H](O)[C@@H]1O`, the MIC in assay [6] was 12 µg/mL (≈ 16.3 µM); in [8], below 1.5 µg/mL.

For the molecule `NC[C@@H]1O[C@H](O[C@H]2[C@@H](OCCCc3ccccc3)[C@H](O[C@@H]3[C@@H](O)[C@H](N)C[C@H](N)[C@H]3O[C@H]3O[C@H](CO)[C@@H](O)[C@H](O)[C@H]3N)O[C@@H]2CO)[C@H](N)[C@@H](O)[C@@H]1O`, the MIC in [6] was determined as 20 µg/mL (≈ 27.3 µM); in assay [8], 3 µg/mL (≈ 4.09 µM).

`NC[C@@H]1O[C@H](O[C@H]2[C@@H](OCCNc3ccccc3)[C@H](O[C@@H]3[C@@H](O)[C@H](N)C[C@H](N)[C@H]3O[C@H]3O[C@H](CO)[C@@H](O)[C@H](O)[C@H]3N)O[C@@H]2CO)[C@H](N)[C@@H](O)[C@@H]1O`: the values for the MIC in assay [6] and in assay [8] were 50 µg/mL (≈ 68 µM) and 6 µg/mL (≈ 8.17 µM), respectively.

For the molecule `NC[C@@H]1O[C@H](O[C@H]2[C@@H](OCCNC3CCCc4ccccc43)[C@H](O[C@@H]3[C@@H](O)[C@H](N)C[C@H](N)[C@H]3O[C@H]3O[C@H](CO)[C@@H](O)[C@H](O)[C@H]3N)O[C@@H]2CO)[C@H](N)[C@@H](O)[C@@H]1O` (stereo not given in full), the MIC is above 10 µg/mL in assay [6] and 1.25 µg/mL (≈ 1.58 µM) in assay [8].

`NC[C@@H]1O[C@H](O[C@H]2[C@@H](OCCNCCN3C(=O)c4cccc5cccc(c45)C3=O)[C@H](O[C@@H]3[C@@H](O)[C@H](N)C[C@H](N)[C@H]3O[C@H]3O[C@H](CO)[C@@H](O)[C@H](O)[C@H]3N)O[C@@H]2CO)[C@H](N)[C@@H](O)[C@@H]1O`: the MIC was above 40 µg/mL in assay [6] and 10 µg/mL (≈ 11.3 µM) in assay [8].

The record behind these values is ChEMBL document CHEMBL1139884, “Structure-based design, synthesis, and A-site rRNA cocrystal complexes of functionally novel aminoglycoside antibiotics: C2" ether analogues of paromomycin” (2007).
